Source: PubChem BioAssay (several laboratories)
Hits are enriched below; roughly 4.8% of the tested compounds scored in any of these assays.
PAFAH2 FP inh: PAFAH2 enzyme inhibitors, primary screen, biochemical, fluorescence polarization, human; Platelet-activating factor acetylhydrolase 2, cytoplasmic (Homo sapiens), Q99487; recombinant PAFAH2, FP-rhodamine activity probe; inhibition, % at 3.39 µM; hit rate 0.99% among 340,000; AID 492956, 2010;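 active means inhibition above the mean over all tested compounds plus 3 SD, cut at about 30% in these data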;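 further: inhibitors block probe labeling of enzyme so polarization drops; 0% = enzyme with DMSO and 100% = wells lacking PAFAH2 protein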
UCH37 inh: inhibitors of human UCH37 deubiquitinase, primary screen, biochemical, Ub-AMC cleavage, fluorescence; purified proteasome/UCH37; hit rate 0.33% among 330,000; Ubiquitin carboxyl-terminal hydrolase isozyme L5 (Homo sapiens), Q9Y5K5; inhibition, % (concentration not given with the values);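 active means mean inhibition over replicate wells above about 20%, limit read from the data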;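 further: 0% = compound-free wells with enzyme and 100% = wells lacking proteasome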
Target sequence (Q9Y5K5 whole entry, looked up): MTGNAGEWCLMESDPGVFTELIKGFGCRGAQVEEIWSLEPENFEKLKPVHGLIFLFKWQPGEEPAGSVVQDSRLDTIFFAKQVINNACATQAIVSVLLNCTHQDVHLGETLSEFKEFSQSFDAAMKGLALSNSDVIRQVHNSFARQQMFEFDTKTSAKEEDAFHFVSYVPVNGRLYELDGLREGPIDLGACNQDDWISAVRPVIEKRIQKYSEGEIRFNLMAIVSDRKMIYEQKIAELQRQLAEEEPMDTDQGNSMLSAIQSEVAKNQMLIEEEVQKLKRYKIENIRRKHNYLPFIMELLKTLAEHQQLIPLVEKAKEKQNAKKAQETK
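Material: Human UCH37 enzyme supplied as purified proteasome complex | Schedule: 30 min compound-proteasome preincubation then 25 min substrate reaction, room temperature | Detection: AMC fluorescence from Ub-AMC cleavage, excitation 355 nm, emission 460 nm | Benchmarks: Wells without proteasome as full block, compound-free enzyme plus substrate as uninhibited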
pPAFAH FP inh: pPAFAH enzyme inhibitors, primary screen, biochemical, fluorescence polarization, human; Platelet-activating factor acetylhydrolase (Homo sapiens), Q13093; recombinant pPAFAH, FP-rhodamine probe fluorescence polarization; inhibition, % at 3.39 µM; hit rate 1.5% among 330,000; AID 463082, 2010;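 active means inhibition above the mean inhibition across the screen plus 3 SD, cut at about 25% in these data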;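 further: inhibitors block binding of the rhodamine activity-based probe so polarization drops; 0% = enzyme with DMSO and 100% = wells lacking pPAFAH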
PAFAH1B3 FP inh: PAFAH1B3 enzyme inhibitors, primary screen, biochemical, fluorescence polarization, human | Platelet-activating factor acetylhydrolase IB subunit alpha1 (Homo sapiens), Q15102 | recombinant PAFAH1B3, FP-rhodamine probe | inhibition, % at 3.39 µM | hit rate 0.28% among 340,000 | AID 492972, 2010;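 active means inhibition above the screen-wide average of all tested compounds plus 3 SD, cut at about 25% in these data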;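 further: 0% = enzyme with DMSO only and 100% = wells lacking PAFAH1B3 protein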
PAFAH1B2 FP inh: PAFAH1B2 enzyme inhibitors, primary screen, biochemical, fluorescence polarization, human; Platelet-activating factor acetylhydrolase IB subunit alpha2 (Homo sapiens), P68402; recombinant PAFAH1B2, FP-rhodamine activity probe; inhibition, % at 3.39 µM; hit rate 1.2% among 340,000; AID 492953, 2010;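 active means inhibition above the mean of all tested compounds plus 3 SD, cut at about 24% in these data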;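 further: 0% = enzyme with DMSO and 100% = wells lacking PAFAH1B2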
NR3A LBD binder: binders of NR3A ligand-binding domain, primary screen, biophysical, differential scanning fluorimetry, uHTS. Glutamate receptor ionotropic, NMDA 3A (GRIN3A) ligand-binding domain. NR3A LBD differential scanning fluorimetry, Tm shift; 0% = protein alone, 100% = glycine-bound protein. Tm shift relative to glycine control, % at 25 µM. hit rate 2.5% among 340,000. AID 1259313, 2017;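 active means melting temperature shift of at least 10% of the positive control shift, at one fixed dose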
* = called active by the depositor.

`O=C(O)CCc1ccc(S(=O)(=O)Nc2cc(C(F)(F)F)ccc2N2CCCC2)cc1` gave PAFAH2 FP inh 8, UCH37 inh 7, PAFAH1B3 FP inh 1, PAFAH1B2 FP inh 30* and NR3A LBD binder 0.
Cn1cc(C(=O)N/N=C/c2ccc([N+](=O)[O-])cc2)c2ccccc21 was read as pPAFAH FP inh -2 and NR3A LBD binder 28*.
`CCOc1ccc(NC(=S)NS(=O)(=O)c2cc(Br)ccc2OCC)cc1` gave UCH37 inh 2, pPAFAH FP inh 4 and NR3A LBD binder 1.
For CCOC(=O)c1ccc(CC(=O)c2ccc(O)cc2O)o1 the results were PAFAH2 FP inh -3, UCH37 inh 3, pPAFAH FP inh 0, PAFAH1B3 FP inh 0, PAFAH1B2 FP inh 1 and NR3A LBD binder 2.
Screening CC/C(=N/Nc1ccc(Cl)cc1)c1cnnc(SC)n1 returned PAFAH2 FP inh -5, pPAFAH FP inh 0, PAFAH1B3 FP inh 3, PAFAH1B2 FP inh -2 and NR3A LBD binder 17*.
`O=S1(=O)CCOC[C@H](Cc2ccccc2)N1Cc1ccc(F)cc1` gave PAFAH2 FP inh 0, UCH37 inh 3, pPAFAH FP inh -8, PAFAH1B3 FP inh 5, PAFAH1B2 FP inh 33* and NR3A LBD binder -2.
`COc1ccc(C=NNC(=O)c2ccc(Cl)c(S(N)(=O)=O)c2)cc1OCC(N)=O` gave UCH37 inh -6.
`COc1cccc(NC(=O)Nc2nnc(-c3ccccc3SCc3ccccc3)s2)c1` gave PAFAH2 FP inh -15, UCH37 inh 2, pPAFAH FP inh -2, PAFAH1B3 FP inh -5, PAFAH1B2 FP inh -7 and NR3A LBD binder 7.
`CS(=O)(=O)Oc1ccc(C=NNC(=O)c2ccncc2)cc1` gave UCH37 inh 0.
For Cc1ccc(-c2nc(Nc3ccc(O)cc3)c3ccccc3n2)cc1 the results were PAFAH2 FP inh -2, UCH37 inh -32, pPAFAH FP inh 26*, PAFAH1B3 FP inh 22, PAFAH1B2 FP inh 2 and NR3A LBD binder 34*.
For COc1ccccc1NC(=S)NCCc1c[nH]c2ccccc12 the results were PAFAH2 FP inh 2, UCH37 inh 4, pPAFAH FP inh 3, PAFAH1B3 FP inh 9, PAFAH1B2 FP inh 9 and NR3A LBD binder 7.
`C(=NN1CCN(C2c3ccccc3-c3ccccc32)CC1)c1cccnc1` gave UCH37 inh 6.
Screening COc1ccc(S(=O)(=O)N2CCN(Cc3cccc(OC)c3)CC2)cc1 returned PAFAH2 FP inh -7, UCH37 inh 3, pPAFAH FP inh 6, PAFAH1B3 FP inh 12, PAFAH1B2 FP inh 4 and NR3A LBD binder -1.
`Fc1ccc2nc(Nc3nc4c(F)cccc4s3)sc2c1` gave PAFAH2 FP inh -16, UCH37 inh -59, pPAFAH FP inh 9, PAFAH1B3 FP inh 15, PAFAH1B2 FP inh -1 and NR3A LBD binder 23*.
For OC(CNCC(c1ccc(Cl)cc1Cl)c1c[nH]c2ccccc12)c1ccccc1 (centres undefined) the results were PAFAH2 FP inh 8, UCH37 inh 6, pPAFAH FP inh 1, PAFAH1B3 FP inh 8, PAFAH1B2 FP inh -1 and NR3A LBD binder 24*.
O=C(O)C/C(=C\c1cc2c(cc1Br)OCO2)c1nc2ccccc2s1 was read as PAFAH2 FP inh 8, UCH37 inh 0, pPAFAH FP inh 3, PAFAH1B3 FP inh -2, PAFAH1B2 FP inh 73* and NR3A LBD binder -1.
Screening Cc1cc(C)nc(NN=C2CCCC/C2=C\c2ccccc2)n1 returned UCH37 inh 6.
